13 compounds from ChEMBL document CHEMBL1149200, “Toxic effects of natural piperine and its derivatives on epimastigotes and amastigotes of Trypanosoma cruzi” (Bioorg Med Chem Lett, 2004) can be followed below.

Assay [1] concerns Trypanosoma cruzi. In words: In vitro growth inhibition of epimastigotes of Trypanosoma cruzi. The format is functional, organism-based. The method in brief: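 Y-strain epimastigotes were grown in axenic culture and proliferation was measured. Compounds came from 10 mg mL-1 DMSO stocks, diluted 1:2 serially in medium to final levels of 0.76–25, each in triplicate. IC50 was derived by linear regression.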

Assay [2] has as its system Trypanosoma cruzi. Put plainly: In vitro growth inhibition of amastigotes of Trypanosoma cruzi. It is filed as functional, organism-based. The method in brief: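 Intracellular amastigotes, Y-strain, in in vitro infected murine peritoneal macrophages. Compounds were held as 10 mg mL-1 DMSO stocks and serially diluted in medium before use. Read-out was the reduction in intracellular amastigote number. IC50 was obtained by linear regression.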

Compound `O=C(O)/C=C/C=C/c1ccc2c(c1)OCO2` [PIPERIC ACID] gave an IC50 in assay [1] of more than 115 µM.
In assay [1], `COc1ccc(CCNC(=O)/C=C/C=C/c2ccc3c(c2)OCO3)cc1OC` returned an IC50 of more than 65.6 µM.
For the compound `O=C(CCCCc1ccc2c(c1)OCO2)N1CCCCC1` [TETRAHYDROPIPERINE], the IC50 turned out to be 11.5 µM in assay [2] and 19.4 µM in assay [1].
In assay [2], `O=C(Cn1ccnc1[N+](=O)[O-])NCc1ccccc1` [BENZNIDAZOLE] showed an IC50 of 2.58 µM.
On to `O=C(/C=C/C=C/c1ccc2c(c1)OCO2)N1CCOCC1`, for which the IC50 is 5.71 µM in assay [2] and 56.1 µM in assay [1].
On the same counts, the results for `CC(C)N(C(=O)/C=C/C=C/c1ccc2c(c1)OCO2)C(C)C` are 7.77 µM and 14.8 µM.
On the same counts, the results for `C(/C=C/c1ccc2c(c1)OCO2)=C\CN1CCCCC1` are 9.63 µM and 17.5 µM.
Regarding `CN1CCN(C(=O)/C=C/C=C/c2ccc3c(c2)OCO3)CC1`, the IC50 in assay [1] was more than 83.3 µM.
With `O=C(/C=C/c1ccc2c(c1)OCO2)N1CCOCC1`, the IC50 in assay [1] was more than 95.8 µM.
Consider `O=C(/C=C/C=C/C=C/c1ccc2c(c1)OCO2)N1CCCCC1`, for which the results for the IC50 in assay [2] and in assay [1] were 7.4 µM and 10.7 µM, respectively.
The compound `O=C(/C=C/C=C/c1ccc2c(c1)OCO2)NCc1ccccc1` yielded an IC50 in assay [1] of more than 81.4 µM.
Still for that read-out and setting: the figure for `O=C(/C=C/C=C/c1ccc2c(c1)OCO2)OC1CCCCC1` is more than 83.3 µM.
On the same count and under the same terms, as for `O=C(/C=C/c1ccc2c(c1)OCO2)N1CCCCC1` [ILEPCIMIDE], the figure is more than 96.5 µM.
